The results in this text go back to publication PMC9558256 (ACS Omega, 2022).

A value given as a limit tells only on which side of the number the result lay.

Series [1] has as its system P. falciparum resistant strain F32-ART. In words: Antiplasmodial activity. It counts as cell-based. The settings on record: Plasmodium falciparum, F32, read-out: P. falciparum F32ART IC50. The essentials: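 Test compounds screened against artemisinin-resistant P. falciparum F32-ART (selected after 144 intermittent, increasing artemisinin doses) by SYBR Green at 1 and 10 μM, in triplicate, in two independent experiments. Compounds giving around or above 50% growth inhibition at 10 μM were retested at four doses, each in triplicate, to derive IC50.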

Series [2] has as its system L. donovani intramacrophage amastigote forms (LV9). Nature of the series: In vitro antileishmanial evaluation on intramacrophage amastigotes. It counts as cell-based. The settings on record: Leishmania donovani, RAW264.7, 48 h, read-out: L. donovani IC50. The essentials: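 RAW 264.7 macrophages were infected with L. donovani LV9 axenic amastigotes at 10 parasites per macrophage. Test compound was added 24 h post-infection for 48 h, with top concentrations set from RAW 264.7 cytotoxicity. Parasite growth reduction was read by SYBR Green incorporation and IC50 derived by regression. Miltefosine served as reference drug.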

The nature of series [3]: Cytotoxicity on RAW 264.7 macrophages. It counts as cell-based. The settings on record: mouse.
The subject of series [4] is L. donovani axenic amastigotes (LV9). In words: In vitro antileishmanial evaluation on axenic amastigotes. It counts as cell-based. The following applies: Leishmania donovani, read-out: IC50 on the axenic form of L. donovani.
Series [5] can be described thus: Cytotoxicity on Vero cells. It counts as cell-based. The following applies: African green monkey.
Another series relates to M. tuberculosis H37Rv. In words: MIC determination by resazurin reduction microplate assay. It counts as cell-based, Mycobacterium tuberculosis. The following applies: MIC comparison with literature BNF15. (In general: Resazurin is reduced to fluorescent resorufin, in cell work by metabolically active cells.)

As usually defined, the IC50 is the concentration at which inhibition is half-maximal. As a reminder, the CC50 is the concentration giving 50% cytotoxicity.

Consider `CC(C)(C)Nc1oc2c(c1-c1ccc(Cl)cc1)C(=O)c1ccccc1C2=O` [Compound 9, 2-(tert-Butylamino)-3-(4-chlorophenyl)naphtho[2,3-b]furan-4,9-dione], for which, in series [1], the IC50 is above 10 µM.

In the case of `CC(C)(C)Nc1oc2c(c1-c1cccc(Br)c1)C(=O)c1ccccc1C2=O` [Compound 10, 3-(3-Bromophenyl)-2-(tert-butylamino)naphtho[2,3-b]furan-4,9-dione], the IC50 in series [1] was above 10 µM.

With `COc1cc(-c2c(NC(C)(C)C)oc3c2C(=O)c2ccccc2C3=O)cc(OC)c1OC` [Compound 11, 2-(tert-Butylamino)-3-(3,4,5-trimethoxyphenyl)naphtho[2,3-b]furan-4,9-dione], in series [1], the IC50 was above 10 µM.

As for `COc1ccc(-c2c(NC(C)(C)C)oc3c2C(=O)c2ccccc2C3=O)cc1OC` [Compound 12, 2-(tert-Butylamino)-3-(3,4-dimethoxyphenyl)naphtho[2,3-b]furan-4,9-dione], the IC50 in series [1] is above 10 µM.

In the case of `Cn1ncc2cc(-c3c(NC(C)(C)C)oc4c3C(=O)c3ccccc3C4=O)ccc21` [Compound 13, 2-(tert-Butylamino)-3-(1-methyl-1H-indazol-5-yl)naphtho[2,3-b]furan-4,9-dione], the 50% inhibitory concentration (IC50) in series [1] is above 10 µM.

In the case of `CC(C)(C)Nc1oc2c(c1-c1cc3ccccc3[nH]1)C(=O)c1ccccc1C2=O` [Compound 14, 2-(tert-Butylamino)-3-(1H-indol-2-yl)naphtho[2,3-b]furan-4,9-dione], the 50% inhibitory concentration (IC50) in series [1] was above 10 µM.

Take `CC(C)(C)Nc1oc2c(c1-c1ccc([N+](=O)[O-])o1)C(=O)c1ccccc1C2=O` [Compound 15, 2-(tert-Butylamino)-3-(5-nitrofuran-2-yl)naphtho[2,3-b]furan-4,9-dione]: the 50% inhibitory concentration (IC50) in series [1] is above 10 µM.

In the case of `CC(C)(C)Nc1oc2c(c1C1CCN(C(=O)OC(C)(C)C)CC1)C(=O)c1ccccc1C2=O` [Compound 16, tert-Butyl 4-(2-(tert-Butylamino)-4,9-dioxo-4,9-dihydronaphtho[2,3-b]furan-3-yl)piperidine-1-carboxylate], the half-inhibitory concentration (IC50) in series [1] was above 10 µM; in series [2], 6.97 µM; in series [4], below 10 µM. Besides, in series [3], the midpoint of cytotoxicity, the CC50, lay at 49.2 µM.

`CC(C)(C)Nc1oc2c(c1C1CCN(Cc3ccccc3)CC1)C(=O)c1ccccc1C2=O` [Compound 17, 3-(1-Benzylpiperidin-4-yl)-2-(tert-butylamino)naphtho[2,3-b]furan-4,9-dione]: in series [1], the IC50 stood at 2.5 µM. The CC50 in series [5] amounted to 86 µM. The “fold less active than BNF15 against M. tuberculosis” value with M. tuberculosis H37Rv is reported as “about 7 fold”.

Consider `O=C1c2ccccc2C(=O)c2c1oc(NC1CCCCC1)c2-c1ccc(Cl)cc1` [Compound 18, 3-(4-Chlorophenyl)-2-(cyclohexylamino)naphtho[2,3-b]furan-4,9-dione], for which the IC50 is 11 µM in series [1], 9.41 µM in series [2] and below 10 µM in series [4]. The results for the CC50 in series [5] and in series [3] were 50 µM and 54.2 µM, respectively.

As for `COc1cc(-c2c(NC3CCCCC3)oc3c2C(=O)c2ccccc2C3=O)cc(OC)c1OC` [Compound 19, 2-(Cyclohexylamino)-3-(3,4,5-trimethoxyphenyl)naphtho[2,3-b]furan-4,9-dione], the IC50 in series [1] came to 6 µM. Moreover, the CC50 in series [5] was above 100 µM.

As for `Cn1ncc2cc(-c3c(NC4CCCCC4)oc4c3C(=O)c3ccccc3C4=O)ccc21` [Compound 20, 2-(Cyclohexylamino)-3-(1-methyl-1H-indazol-5-yl)naphtho[2,3-b]furan-4,9-dione], the half-maximal inhibitory concentration (IC50) in series [1] was 10 µM.

In the case of `O=C1c2ccccc2C(=O)c2c1oc(NC1CCCCC1)c2-c1ccc([N+](=O)[O-])o1` [Compound 21, 2-(Cyclohexylamino)-3-(5-nitrofuran-2-yl)naphtho[2,3-b]furan-4,9-dione], the IC50 in series [1] was above 10 µM.

Consider `O=C1c2ccccc2C(=O)c2c1oc(NC1CCCCC1)c2C1CCN(Cc2ccccc2)CC1` [Compound 22, 3-(1-Benzylpiperidin-4-yl)-2-(cyclohexylamino)naphtho[2,3-b]furan-4,9-dione], for which, in series [1], the IC50 was 3.6 µM. Moreover, it took 36 µM to reach half-maximal cytotoxicity in series [5] (CC50).

As for `CCCCNc1oc2c(c1-c1ccc(Cl)cc1)C(=O)c1ccccc1C2=O` [Compound 23, 2-(Butylamino)-3-(4-chlorophenyl)naphtho[2,3-b]furan-4,9-dione], the IC50 in series [1] is above 10 µM.

On to `CCCCNc1oc2c(c1-c1cc(OC)c(OC)c(OC)c1)C(=O)c1ccccc1C2=O` [Compound 24, 2-(Butylamino)-3-(3,4,5-trimethoxyphenyl)naphtho[2,3-b]furan-4,9-dione], for which the IC50 in series [1] amounted to 9 µM. This compound also came in with a 50% cytotoxic concentration (CC50) in series [5] above 100 µM.

With `CCCCNc1oc2c(c1-c1ccc([N+](=O)[O-])o1)C(=O)c1ccccc1C2=O` [Compound 26, 2-(Butylamino)-3-(5-nitrofuran-2-yl)naphtho[2,3-b]furan-4,9-dione], the IC50 in series [1] is above 10 µM.

On to `CCCCNc1oc2c(c1C1CCN(Cc3ccccc3)CC1)C(=O)c1ccccc1C2=O` [Compound 27, 3-(1-Benzylpiperidin-4-yl)-2-(butylamino)naphtho[2,3-b]furan-4,9-dione], for which the IC50 in series [1] is 4 µM. In series [5], this compound registered a CC50 of 24 µM.

With `CC(C)(C)NC=C1C(=O)C(=O)c2ccccc2C1=O` [Compound 28, 3-((tert-Butylamino)methylene)naphthalene-1,2,4(3H)-trione], the figures for the IC50 in series [1], in series [2] and in series [4] were 1.4 µM, 3.5 µM and below 10 µM, respectively. Further, the CC50 in series [5] is above 50 µM; in series [3], above 100 µM.

As to `CCCCNC=C1C(=O)C(=O)c2ccccc2C1=O` [Compound 29, 3-((Butylamino)methylene)naphthalene-1,2,4(3H)-trione], the IC50 in series [1] is 1.9 µM; in series [2], 6.33 µM; in series [4], below 10 µM. In addition, the CC50 in series [5] was above 50 µM; in series [3] it was 46.5 µM.

For the compound `O=C1C(O)=C([C@H]2CC[C@H](c3ccc(Cl)cc3)CC2)C(=O)c2ccccc21` [atovaquone (7), atovaquone, reference compound], the IC50 in series [1] is 0.001 µM; in series [2], 11.1 µM. Besides, the values for the CC50 in series [5] and in series [3] were 6 µM and 44 µM, respectively.

As for `O=C1C=C(O)C(=O)c2ccccc21` [lawsone (1), 2-hydroxy-1,4-naphthoquinone, reference compound], the half-maximal inhibitory concentration (IC50) is above 10 µM in series [1] and 6.27 µM in series [2]. This compound also yielded a CC50 in series [3] of 44 µM.

For `CCCCCCCCCCCCCCCCOP(=O)([O-])OCC[N+](C)(C)C` [miltefosine, reference compound], the IC50 in series [2] was determined as 1.46 µM. In series [3], this compound returned a CC50 of 22.6 µM.
